From ChEMBL document CHEMBL5096186, “Design, Synthesis, and Biological Evaluation of Novel Pyrimido[4,5-b]indole Derivatives Against Gram-Negative Multidrug-Resistant Pathogens” (J Med Chem, 2021)
Converted amounts (≈) assume the structure as drawn.

Tests used:
Staphylococcus aureus [1] = test: Antibacterial activity against methicillin-resistant Staphylococcus aureus strains 15 1 to 4 assessed as reduction in bacterial growth incubated for 18 to 20 hrs by CLSI based microdilution method; format: functional; conditions: time 18-20 hrs
Outline: (§1)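 Broth microdilution per CLSI. Compounds dissolved in DMSO (levofloxacin and meropenem in water) as 64 μg/mL stock, then serial twofold dilutions in broth giving 64 to 0.008 μg/mL. […] Clinical isolates tested as several strains per group; racemic GP-1 served as positive control; values given as MIC ranges.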

Pseudomonas aeruginosa [2] = test: Antibacterial activity against multidrug resistant Pseudomonas aeruginosa strains 15 1 to 3 assessed as reduction in bacterial growth incubated for 18 to 20 hrs by CLSI based microdilution method; format: functional; conditions: time 18-20 hrs; outline: as §1
[3] = tested on: Staphylococcus epidermidis; test: Antibacterial activity against methicillin-sensitive Staphylococcus epidermidis strains 15 1 to 4 assessed as reduction in bacterial growth incubated for 18 to 20 hrs by CLSI based microdilution method; format: functional; conditions: time 18-20 hrs; outline: as §1
[4] = tested on: Staphylococcus epidermidis; test: Antibacterial activity against methicillin-resistant Staphylococcus epidermidis strains 15 1 to 4 assessed as reduction in bacterial growth incubated for 18 to 20 hrs by CLSI based microdilution method; format: functional; conditions: time 18-20 hrs; outline: as §1
Escherichia coli [5] = test: Antibacterial activity against Escherichia coli ATCC 35218 strains 15 1 to 3 assessed as reduction in bacterial growth incubated for 18 to 20 hrs by CLSI based microdilution method; format: functional; conditions: time 18-20 hrs
Outline: (§2)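 CLSI broth microdilution. Compounds in DMSO (levofloxacin and meropenem in water), serial twofold dilutions in broth, 64 to 0.008 μg/mL. […] Results reported as MIC ranges across strains.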

Escherichia coli [6] = test: Antibacterial activity against ESBL-producing Escherichia coli ATCC 35218 strains 15 1 to 3 assessed as reduction in bacterial growth incubated for 18 to 20 hrs by CLSI based microdilution method; format: functional; conditions: time 18-20 hrs; outline: as §2
Staphylococcus aureus [7] = test: Antibacterial activity against methicillin-sensitive Staphylococcus aureus strains 15 1 to 4 assessed as reduction in bacterial growth incubated for 18 to 20 hrs by CLSI based microdilution method; format: functional; conditions: time 18-20 hrs; outline: as §1
Pseudomonas aeruginosa [8] = test: Antibacterial activity against wild type Pseudomonas aeruginosa ATCC 27853 assessed as reduction in bacterial growth incubated for 18 to 20 hrs by CLSI based microdilution method; format: functional; conditions: time 18-20 hrs; outline: as §2
[9] = Volume of distribution at the steady state in Sprague-Dawley rat at 4 mg/kg, iv measured upto 24 hrs by LC-MS/MS analysis; format: ADME, organism-based; conditions: in vivo, read-out: Vdss
Outline: (§3)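 Male Sprague-Dawley rats, n = 3 per group, single intravenous dose. For 4 mg/kg: 180–280 g rats, vehicle 5% DMSO + 5% EtOH + 40% PEG300 + 50% saline, blood from the retrobulbar vein at 0.05–24 h. For 5 and 20 mg/kg: 180–300 g rats, vehicle 5% DMSO + 5% solutol + 90% saline, sampled at 0.083–24 h. Plasma quantified by LC/MS/MS. Parameters from mean plasma concentration by noncompartmental analysis; values are mean ± standard deviation.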

[10] = biological target: hERG (KCNH2) potassium channel (Homo sapiens, UniProt Q12809); test: Inhibition of hERG potassium channel assessed as maximum inhibition rate at 40 uM at -80 mV holding potential incubated for 120 seconds by whole cell-automated voltage clamp analysis assay relative to control; format: toxicity; conditions: time 120 sec
Chain of hERG (KCNH2) potassium channel (Q12809 whole entry): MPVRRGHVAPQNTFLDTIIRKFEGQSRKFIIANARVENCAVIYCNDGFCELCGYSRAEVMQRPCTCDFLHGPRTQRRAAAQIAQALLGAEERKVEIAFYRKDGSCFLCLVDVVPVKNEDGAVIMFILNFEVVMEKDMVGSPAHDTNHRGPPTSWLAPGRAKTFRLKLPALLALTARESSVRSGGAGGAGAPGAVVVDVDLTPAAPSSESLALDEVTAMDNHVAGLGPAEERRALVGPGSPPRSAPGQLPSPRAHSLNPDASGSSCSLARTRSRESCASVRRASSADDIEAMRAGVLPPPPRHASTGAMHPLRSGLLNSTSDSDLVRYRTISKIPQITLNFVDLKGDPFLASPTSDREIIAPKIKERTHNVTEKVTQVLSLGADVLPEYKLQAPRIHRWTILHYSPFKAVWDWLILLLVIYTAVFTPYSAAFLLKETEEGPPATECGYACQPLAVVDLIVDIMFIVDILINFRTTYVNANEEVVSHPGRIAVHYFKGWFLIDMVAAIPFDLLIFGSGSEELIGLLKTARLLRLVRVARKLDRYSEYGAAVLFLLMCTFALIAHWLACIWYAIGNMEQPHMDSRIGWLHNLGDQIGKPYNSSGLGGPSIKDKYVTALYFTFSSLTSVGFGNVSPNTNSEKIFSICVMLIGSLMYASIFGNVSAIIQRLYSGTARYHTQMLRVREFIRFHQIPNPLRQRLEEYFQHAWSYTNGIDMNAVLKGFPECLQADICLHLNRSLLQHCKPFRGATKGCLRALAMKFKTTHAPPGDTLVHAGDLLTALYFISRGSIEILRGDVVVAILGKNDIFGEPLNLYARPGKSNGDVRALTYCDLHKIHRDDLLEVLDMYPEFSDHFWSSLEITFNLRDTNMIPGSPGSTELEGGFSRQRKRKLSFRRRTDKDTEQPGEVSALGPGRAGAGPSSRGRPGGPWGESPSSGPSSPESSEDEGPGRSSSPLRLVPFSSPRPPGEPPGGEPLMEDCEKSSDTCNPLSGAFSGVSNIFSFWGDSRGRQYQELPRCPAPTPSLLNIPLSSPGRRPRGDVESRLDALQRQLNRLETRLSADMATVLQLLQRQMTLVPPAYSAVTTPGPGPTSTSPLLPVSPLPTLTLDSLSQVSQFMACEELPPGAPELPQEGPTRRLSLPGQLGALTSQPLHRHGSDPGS
Outline: (§4)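 Automated whole-cell patch clamp, holding potential −80 mV. Voltage protocol applied every 20 s. Baseline set with external solution containing 0.1% DMSO and stabilised 3 min. Compound applied until steady state, at least 3 min, then washout. Maximum tested concentration 40 μM, or 3 μM for cisapride as positive control.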

[11] = Metabolic stability in rat liver microsome assessed as intrinsic clearance at 0.1 uM in presence of NADPH incubated upto 60 mins by LC-MS/MS analysis; format: ADME; conditions: microsomes, 1 h
Outline: (§5)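 Compound at 0.1 μM final, in 0.01% DMSO with 0.005% BSA. Incubated with rat or human liver microsomes at 0.33 mg/mL in 0.1 M Tris-HCl, pH 7.4, with 5 mM MgCl₂ and 1 mM NADPH, at 37 °C. Samples at 0, 7, 17, 30 and 60 min quenched with cold methanol and analysed by LC-MS/MS. Half-life, Cl_int and MF% derived as previously described.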

Acinetobacter baumannii [12] = test: Antibacterial activity against wild type Acinetobacter baumannii NCTC 13304 assessed as reduction in bacterial growth incubated for 18 to 20 hrs by CLSI based microdilution method; format: functional; conditions: time 18-20 hrs; outline: as §1
[13] = Metabolic stability in rat liver microsome assessed as metabolic bioavailability at 0.1 uM in presence of NADPH incubated upto 60 mins by LC-MS/MS analysis; format: ADME; conditions: liver microsomes; outline: as §5
[14] = Elimination half life in Sprague-Dawley rat at 4 mg/kg, iv measured upto 24 hrs by LC-MS/MS analysis; format: ADME, organism-based; conditions: in vivo, read-out: beta t1/2 (converted); outline: as §3
Escherichia coli [15] = test: Antibacterial activity against ESBL-producing multidrug resistant Escherichia coli assessed as reduction in bacterial growth incubated for 18 to 20 hrs by CLSI based microdilution method; format: functional; conditions: time 18-20 hrs; outline: as §1
Klebsiella pneumoniae [16] = test: Antibacterial activity agains wild type Klebsiella pneumoniae ATCC BAA-1705 assessed as reduction in bacterial growth incubated for 18 to 20 hrs by CLSI based microdilution method; format: functional; conditions: time 18-20 hrs; outline: as §2
[17] = AUC (0 to infinity) in Sprague-Dawley rat at 4 mg/kg, iv measured upto 24 hrs by LC-MS/MS analysis; format: ADME, organism-based; parameters: time < 24 hrs, dose 4 mg/kg, route iv; conditions: in vivo; outline: as §3
Klebsiella pneumoniae [18] = test: Antibacterial activity agains wild type Klebsiella pneumoniae ATCC BAA-2470 assessed as reduction in bacterial growth incubated for 18 to 20 hrs by CLSI based microdilution method; format: functional; conditions: time 18-20 hrs; outline: as §1
Escherichia coli [19] = test: Antibacterial activity against multidrug resistant wild type Escherichia coli NCTC 13353 assessed as reduction in bacterial growth incubated for 18 to 20 hrs by CLSI based microdilution method; format: functional; conditions: time 18-20 hrs; outline: as §1
Pseudomonas aeruginosa [20] = test: Antibacterial activity against IMP4-producing multidrug resistant Pseudomonas aeruginosa assessed as reduction in bacterial growth incubated for 18 to 20 hrs by CLSI based microdilution method; format: functional; conditions: time 18-20 hrs; outline: as §1
[21] = Metabolic stability in human liver microsome assessed as metabolic bioavailability at 0.1 uM in presence of NADPH incubated upto 60 mins by LC-MS/MS analysis; format: ADME; conditions: liver microsomes; outline: as §5
Klebsiella pneumoniae [22] = test: Antibacterial activity against KPC2-producing multidrug resistant Klebsiella pneumoniae assessed as reduction in bacterial growth incubated for 18 to 20 hrs by CLSI based microdilution method; format: functional; conditions: time 18-20 hrs; outline: as §1
[23] = biological target: Voltage-gated inwardly rectifying potassium channel KCNH2 (Homo sapiens, UniProt Q12809); test: Inhibition of hERG potassium channel assessed as […] at -80 mV holding potential incubated for 120 seconds by whole cell-automated voltage clamp analysis assay; format: toxicity; outline: as §4
Chain of Voltage-gated inwardly rectifying potassium channel KCNH2 (Q12809 whole entry): as above

[24] = Metabolic stability in human liver microsome assessed as intrinsic clearance at 0.1 uM in presence of NADPH incubated upto 60 mins by LC-MS/MS analysis; format: ADME; conditions: microsomes, 1 h; outline: as §5
[25] = Clearance in Sprague-Dawley rat at 4 mg/kg, iv measured upto 24 hrs by LC-MS/MS analysis; format: ADME, organism-based; conditions: in vivo; outline: as §3
[26] = Metabolic stability in human liver microsome assessed as elimination half life at 0.1 uM in presence of NADPH incubated upto 60 mins by LC-MS/MS analysis; format: ADME; conditions: liver microsomes, read-out: beta t1/2; outline: as §5
[27] = Metabolic stability in rat liver microsome assessed as elimination half life at 0.1 uM in presence of NADPH incubated upto 60 mins by LC-MS/MS analysis; format: ADME; conditions: liver microsomes, read-out: beta t1/2; outline: as §5
[28] = MRT in Sprague-Dawley rat at 4 mg/kg, iv measured upto 24 hrs by LC-MS/MS analysis; format: ADME, organism-based; conditions: in vivo; outline: as §3
Acinetobacter baumannii [29] = test: Antibacterial activity agains OXA23-producing multidrug resistant Acinetobacter baumannii assessed as reduction in bacterial growth incubated for 18 to 20 hrs by CLSI based microdilution method; format: functional; conditions: time 18-20 hrs; outline: as §1
Escherichia coli [30] = test: Antibacterial activity against multidrug resistant wild type Escherichia coli ATCC BAA-2340 assessed as reduction in bacterial growth incubated for 18 to 20 hrs by CLSI based microdilution method; format: functional; conditions: time 18-20 hrs; outline: as §1

| Compound | MIC (Pseudomonas aeruginosa [2]) [µg/mL] | MIC [3] [µg/mL] | MIC (Escherichia coli [5]) [µg/mL] | MIC (Escherichia coli [6]) [µg/mL] | MIC (Staphylococcus aureus [7]) [µg/mL] | MIC (Pseudomonas aeruginosa [8]) [µg/mL] | inhibition at 2 min, 40 µM [10] [%] | CLH [11] [mL/min/g] | MIC (Acinetobacter baumannii [12]) [µg/mL] | Fh at 1 h, 0.1 µM [13] [%] | MIC (Escherichia coli [15]) [µg/mL] | MIC (Klebsiella pneumoniae [16]) [µg/mL] | MIC (Klebsiella pneumoniae [18]) [µg/mL] | MIC (Escherichia coli [19]) [µg/mL] | MIC (Pseudomonas aeruginosa [20]) [µg/mL] | Fh at 1 h, 0.1 µM [21] [%] | MIC (Klebsiella pneumoniae [22]) [µg/mL] | IC50 [23] [µM] | CLH [24] [mL/min/g] | half-life at 0.1 µM [26] [min] | other results |
| --- | --- | --- | --- | --- | --- | --- | --- | --- | --- | --- | --- | --- | --- | --- | --- | --- | --- | --- | --- | --- | --- |
| CCC(CN)=C1CN(c2nc(C#N)nc3[nH]c4c(NC)cc(F)cc4c23)C1 | 16 (≈ 43.8 µM) | 0.25 (≈ 0.684 µM) | 0.25 (≈ 0.684 µM) | 0.5 (≈ 1.37 µM) | 2 (≈ 5.47 µM) | – | – | – | – | – | – | – | – | – | – | – | – | – | – | – | MIC (Staphylococcus aureus [1]): 2 µg/mL (≈ 5.47 µM); MIC [4]: 0.5 µg/mL (≈ 1.37 µM) |
| CCC(CN)=C1CN(c2nc(Oc3cnc(C(C)O)nc3)nc3[nH]c4c(NC)cc(F)cc4c23)C1 (stereo not drawn) | 16 (≈ 33.4 µM) | < 0.008 | 0.25 (≈ 0.522 µM) | 0.5 (≈ 1.04 µM) | < 0.008 | 4 (≈ 8.36 µM) | 36 | 138.4 | 0.5 (≈ 1.04 µM) | 24.3 | 0.5 (≈ 1.04 µM) | 8 (≈ 16.7 µM) | 2 (≈ 4.18 µM) | 0.5 (≈ 1.04 µM) | > 8 | 33.8 | 4 (≈ 8.36 µM) | > 40 | 38.4 | 54.7 | Vd [9]: 9.3 L/kg; half-life [14]: 162 min; AUC(0-inf) [17]: 983 ng·h/mL; clearance [25]: 71.5 mL/min/kg; half-life at 0.1 µM [27]: 15.2 min; MRT [28]: 126 min; MIC (Acinetobacter baumannii [29]): 0.5 µg/mL (≈ 1.04 µM); MIC (Escherichia coli [30]): 1 µg/mL (≈ 2.09 µM) |
| CNc1cc(F)cc2c1[nH]c1nc(Oc3cnc(C)nc3)nc(N3CC(=C(CN)C(C)C)C3)c12 | 1 (≈ 2.16 µM) | < 0.008 | 0.03 (≈ 0.0649 µM) | 0.125 (≈ 0.27 µM) | < 0.008 | 2 (≈ 4.32 µM) | 26.5 | 118.3 | 0.5 (≈ 1.08 µM) | 27.3 | 1 (≈ 2.16 µM) | 4 (≈ 8.65 µM) | 2 (≈ 4.32 µM) | 0.5 (≈ 1.08 µM) | 4 (≈ 8.65 µM) | 26.2 | 2 (≈ 4.32 µM) | > 40 | 55.2 | 38 | half-life at 0.1 µM [27]: 17.8 min; MIC (Acinetobacter baumannii [29]): 0.5 µg/mL (≈ 1.08 µM); MIC (Escherichia coli [30]): 0.5 µg/mL (≈ 1.08 µM) |
